PubChem BioAssay
The source made the active and inactive calls.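 The calls were made as follows, unless noted: active = viability loss from added drug above about 55%, and viability with drug at most 40%, in both replicates (limit read from the data, passing the limit was not always enough); inconclusive = both conditions met in only one replicate; inactive = neither replicate meets both conditions.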

Assays:
[1] = Her2 expression decrease, cell viability multiplex – SKBR3 breast tumor cells, AlphaScreen, ATP viability, primary screen (AID 461;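 active = Her2 level under about 52% in both replicate screens, with viability over 70% of control, limit read from the data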;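 as to Her2 level: lower value means less Her2 protein in the cells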;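 as to viability: percent of carrier control wells set as 100% viability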); details: SKBR3 Her2 protein level, 18-24 h, measured here: SKBR3 viability, ATP luminescence, at 10 µM
[2] = target: Receptor tyrosine-protein kinase erbB-2 (Homo sapiens) (UniProt P04626); experiment: as above; details: 18-24 h, at 10 µM, stronger effect = lower value
Chain of Receptor tyrosine-protein kinase erbB-2 (Homo sapiens) (P04626 whole entry, looked up): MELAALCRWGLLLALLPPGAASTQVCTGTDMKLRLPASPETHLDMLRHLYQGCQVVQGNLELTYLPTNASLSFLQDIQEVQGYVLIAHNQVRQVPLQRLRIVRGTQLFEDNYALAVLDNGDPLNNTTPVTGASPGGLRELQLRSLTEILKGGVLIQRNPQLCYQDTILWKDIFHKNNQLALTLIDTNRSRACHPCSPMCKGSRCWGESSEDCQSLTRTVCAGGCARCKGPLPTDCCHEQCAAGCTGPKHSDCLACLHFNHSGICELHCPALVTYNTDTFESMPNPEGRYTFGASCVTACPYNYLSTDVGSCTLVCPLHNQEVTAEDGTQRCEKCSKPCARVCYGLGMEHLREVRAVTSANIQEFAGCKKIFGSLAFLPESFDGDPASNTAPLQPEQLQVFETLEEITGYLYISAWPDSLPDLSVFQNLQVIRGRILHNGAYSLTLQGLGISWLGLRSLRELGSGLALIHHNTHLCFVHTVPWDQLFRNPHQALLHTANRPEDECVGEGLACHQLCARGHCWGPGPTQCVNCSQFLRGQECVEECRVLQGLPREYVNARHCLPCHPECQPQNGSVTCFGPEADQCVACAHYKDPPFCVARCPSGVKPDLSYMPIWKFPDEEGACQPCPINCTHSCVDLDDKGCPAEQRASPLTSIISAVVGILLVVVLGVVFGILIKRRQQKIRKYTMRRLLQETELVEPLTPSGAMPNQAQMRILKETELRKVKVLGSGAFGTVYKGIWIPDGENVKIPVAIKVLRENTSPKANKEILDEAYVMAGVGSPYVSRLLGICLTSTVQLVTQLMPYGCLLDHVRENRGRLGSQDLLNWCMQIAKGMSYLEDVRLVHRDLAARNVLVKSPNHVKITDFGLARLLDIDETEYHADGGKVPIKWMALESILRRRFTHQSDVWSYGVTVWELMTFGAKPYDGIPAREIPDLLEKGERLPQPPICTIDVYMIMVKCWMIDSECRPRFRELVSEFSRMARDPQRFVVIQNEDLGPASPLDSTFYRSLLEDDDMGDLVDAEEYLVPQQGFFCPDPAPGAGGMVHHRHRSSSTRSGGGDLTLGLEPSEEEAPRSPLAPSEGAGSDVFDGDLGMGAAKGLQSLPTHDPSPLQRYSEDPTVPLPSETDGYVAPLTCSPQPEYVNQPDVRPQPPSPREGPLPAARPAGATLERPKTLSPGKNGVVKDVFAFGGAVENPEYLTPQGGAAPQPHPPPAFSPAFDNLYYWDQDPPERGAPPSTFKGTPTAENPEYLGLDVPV

[3] = reduced viability of SK-BR-3 breast cancer cells – cell-based, 24 h, human, pilot screen (AID 572;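 active = viability at or below 10% of carrier control in both of two separate runs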;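 also: compound exposure lasted between 18 and 24 h rather than exactly 24 h; 100% = carrier-treated control wells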); details: SK-BR-3 viability, CellTiter-Glo luminescence, at 10 µM, stronger effect = lower value
[4] = HUVEC growth inhibition – cell-based, human, primary screen (AID 575;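 active = viability at or below 30% in both replicate assays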;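 also: 100% = median of untreated cell wells with 0.1% DMSO on each plate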); details: HUVEC proliferation, CellTiter-Glo luminescence, 72 h; at 10 µM; stronger effect = lower value
Procedure, shortened: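 System – primary HUVEC, no more than 12 passages · Medium – Low-serum (2% FBS) EBM, supplemented · Times – 72 h exposure, 37 °C, 5% CO2, 30 min RT equilibration · Measured by – luminescent ATP assay · Read-out – % viability relative to median vehicle-well signal on each plate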

[5] = H69AR cell proliferation blockers – human, duplicate replicates, primary screen (AID 580;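 active = viability at or under a set limit in both replicates, limit being median viability minus 3 SD, cut at about 48% in these data, passing the limit was not always enough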;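 also: 100% = mean luminescence of untreated wells and 0% = no signal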); details: H69AR lung tumor cells viability, ATP luminescence, 72 h; at 10 µM; stronger effect = lower value
[6] = MRP1 drug-resistance reversers in H69AR cells – cell-based, doxorubicin co-treatment, pilot screen (AID 601); details: CellTiter-Glo, 72 h, at 10 µM; for differential viability (reversal): stronger effect = higher value
[7] = yeast transport mutant growth inhibition pilot in 384-well plates, post-Golgi transport modulator project (AID 636; in the data active = inhibition above about 31%); details: absorbance 615 nm, about 18 h, stronger effect = higher value
[8] = growth suppression of yeast trafficking mutant, preliminary HTS, modulators of trafficking downstream of Golgi apparatus project, 1536-format plate, OD 615 nm (AID 637; in the data active = inhibition above about 30%); details: yeast transport mutant growth, absorbance 615 nm, 18 h; stronger effect = higher value
[9] = H69AR cells + 2 uM doxorubicin, measured here: viability with 2 uM doxorubicin, stronger effect = lower value
[10] = H69AR cells, compound alone cytotoxicity

SMILES	viability [1] [%]	Her2 level [2]	viability [3]	viability [4]	viability [5]	differential viability (reversal) ([6]; H69AR cells + 2 uM doxorubicin)	viability [6, 9] [%]	viability [6, 10] [%]	inhibition [7]	inhibition [8]
CC(=O)C1=C(O)C(=O)N(Cc2ccco2)C1c1ccc2c(c1)OCO2 (stereo not given)	108	84.5% (inactive)	108% (inactive)	119% (inactive)	112% (inactive)	7.12% (inactive)	105	112	-5.07% (inactive)	0.48% (inactive)
Cc1ccccc1-n1c(=O)cc(N2CCN(C(=O)c3ccco3)CC2)[nH]c1=O	86	100% (inactive)	86% (inactive)	100% (inactive)	98.3% (inactive)	9.79% (inactive)	88.5	98.3	0.77% (inactive)	0.17% (inactive)
O=C1CCn2nc(-c3ccc(Cl)cc3)cc2N1	106	96% (inactive)	106% (inactive)	31.3% (inactive)	97.8% (inactive)	5.93% (inactive)	91.8	97.8	-2.18% (inactive)	1.83% (inactive)
CCCC(=O)OCCn1c(Br)nc2c1c(=O)[nH]c(=O)n2C	98.5	86.5% (inactive)	98.5% (inactive)	89.4% (inactive)	93.5% (inactive)	5.21% (inactive)	88.2	93.5	-1.47% (inactive)	1.45% (inactive)
Cc1ccc(S(=O)(=O)N2CCOCC2)cc1C(=O)OCC(=O)N1CCc2ccccc2C1	82.5	87.5% (inactive)	82.5% (inactive)	99.9% (inactive)	87.9% (inactive)	-7.28% (inactive)	95.2	87.9	-4% (inactive)	2.95% (inactive)
COc1ccccc1-n1nnnc1SCc1ccccc1	103	94% (inactive)	103% (inactive)	90.6% (inactive)	97.1% (inactive)	16.7% (inactive)	80.3	97.1	-4.27% (inactive)	1.61% (inactive)
CC(NC(=O)c1ccco1)C(c1cccs1)N1CCN(c2ccc(F)cc2)CC1 (stereo not given)	96	89% (inactive)	96% (inactive)	67.9% (inactive)	86.2% (inactive)	-15.7% (inactive)	102	86.2	-4.13% (inactive)	0.16% (inactive)
COc1ccccc1Oc1coc2c(CN3CCN(C)CC3)c(O)ccc2c1=O	102	111% (inactive)	102% (inactive)	96.1% (inactive)	99.5% (inactive)	14.9% (inactive)	84.7	99.5	-1.82% (inactive)	1% (inactive)
Cc1ccc2[nH]cc(C(=O)CN3CCC4(CC3)OCCO4)c2c1	106	90% (inactive)	106% (inactive)	104% (inactive)	92.2% (inactive)	1.75% (inactive)	90.5	92.2	-4.13% (inactive)	-1.48% (inactive)
CCC1Oc2ccccc2N(CC(=O)Nc2ccc(OC)cc2OC)C1=O (stereo not given)	90.5	95.5% (inactive)	90.5% (inactive)	106% (inactive)	100% (inactive)	15% (inactive)	85.3	100	-2.24% (inactive)	-1.09% (inactive)
CN(Cc1cccs1)CC(O)COCc1ccco1 (stereo not given)	107	91.5% (inactive)	107% (inactive)	109% (inactive)	90.5% (inactive)	-3.35% (inactive)	93.9	90.5	-3.92% (inactive)	2.22% (inactive)
Cc1cc(=O)[nH]c(=S)n1-c1ccccc1	99.5	74.5% (inactive)	99.5% (inactive)	101% (inactive)	100% (inactive)	17.7% (inactive)	82.6	100	-7.03% (inactive)	3.33% (inactive)
CCOC(=O)c1ccc(N2C(=O)C3CC=CCC3C2=O)cc1 (stereo not given)	112	116% (inactive)	112% (inactive)	92.8% (inactive)	99.3% (inactive)	7.42% (inactive)	91.9	99.3	-6.4% (inactive)	-10.2% (inactive)
CCSc1nnc(NC(=O)c2nn(C(C)C)c(=O)c3ccccc23)s1	99	77.5% (inactive)	99% (inactive)	81.5% (inactive)	79.4% (inactive)	-9.27% (inactive)	88.7	79.4	-5.39% (inactive)	-2% (inactive)
O=C1CC(N2CCN(C3CCc4ccccc4C3)CC2)C(=O)N1c1ccccc1 (stereo not given)	89.5	97.5% (inactive)	89.5% (inactive)	102% (inactive)	91.6% (inactive)	1.58% (inactive)	90	91.6	-1.95% (inactive)	3.93% (inactive)
CN(C)C(=O)N1CCC(C(=O)NC2CCCCCCC2)CC1	90	112% (inactive)	90% (inactive)	105% (inactive)	92.9% (inactive)	-1.97% (inactive)	94.8	92.9	-3.21% (inactive)	7% (inactive)
Cc1ccc(NC(=O)C2CCCN(S(=O)(=O)c3cnc[nH]3)C2)cc1F (stereo not given)	104	94% (inactive)	104% (inactive)	111% (inactive)	95.1% (inactive)	-0.16% (inactive)	95.3	95.1	-3.73% (inactive)	-3.11% (inactive)
Cc1nnc(NCCc2ccccc2)n(N)c1=O	107	104% (inactive)	107% (inactive)	120% (inactive)	94.1% (inactive)	-3.7% (inactive)	97.8	94.1	-0.4% (inactive)	-9.03% (inactive)
O=C(O)CN1C(=O)CNC1=O	98	93.5% (inactive)	98% (inactive)	99.2% (inactive)	97.6% (inactive)	2.41% (inactive)	95.2	97.6	-4.86% (inactive)	7.21% (inactive)
COc1cccc(N2C(=O)C(O)=C(C(C)=O)C2c2ccc(OC)c(OC)c2)c1 (stereo not given)	94.5	94% (inactive)	94.5% (inactive)	109% (inactive)	100% (inactive)	7.03% (inactive)	93	100	0.26% (inactive)	4.75% (inactive)
CCC(=O)N1CCc2cc(Br)cc(S(=O)(=O)CCC(=O)NCC3CCCO3)c21 (stereo not given)	118	90% (inactive)	118% (inactive)	106% (inactive)	92.8% (inactive)	13.4% (inactive)	79.4	92.8	-6.35% (inactive)	6% (inactive)
COCCCN1C(=O)C(O)=C(C(=O)c2ccco2)C1c1ccc(Br)cc1 (stereo not given)	102	89.5% (inactive)	102% (inactive)	99.5% (inactive)	97.6% (inactive)	10.2% (inactive)	87.4	97.6	-6.13% (inactive)	0.81% (inactive)
CCCCC(O)(C(NC=O)C(=O)OC)C(F)(F)F (stereo not given)	95.5	85% (inactive)	95.5% (inactive)	108% (inactive)	99.4% (inactive)	3.77% (inactive)	95.7	99.4	-2.27% (inactive)	7.58% (inactive)
CC1(C)CC(=O)C(C=Nc2ccc3c(c2)OCO3)=C(O)C1	114	113% (inactive)	114% (inactive)	79.2% (inactive)	75.5% (inactive)	-27.7% (inactive)	103	75.5	0% (inactive)	-4.33% (inactive)
OC(CN1CCN(c2ccccn2)CC1)Cn1c2ccccc2c2ccccc21 (stereo not given)	100	114% (inactive)	100% (inactive)	67.2% (inactive)	82.1% (inactive)	-10.4% (inactive)	92.4	82.1	-0.65% (inactive)	6.5% (inactive)
Cc1cc(OCC(O)CN2CCN(CCO)CC2)ccc1C(C)C (stereo not given)	86.5	96% (inactive)	86.5% (inactive)	101% (inactive)	95.3% (inactive)	10.5% (inactive)	84.8	95.3	-2.21% (inactive)	-1.67% (inactive)
O=C(CCSc1ccccc1)N1CCN(C(=O)c2ccco2)CC1	99	99.5% (inactive)	99% (inactive)	93.1% (inactive)	95.1% (inactive)	11% (inactive)	84.1	95.1	-0.79% (inactive)	-0.32% (inactive)
Cc1cc(C(=O)Nc2ccccc2C#N)n(-c2ccccc2)n1	97.5	100% (inactive)	97.5% (inactive)	92.8% (inactive)	93.9% (inactive)	-3.06% (inactive)	97	93.9	2.93% (inactive)	0% (inactive)
N#CCSc1nc(-c2ccccc2)cs1	86.5	98.5% (inactive)	86.5% (inactive)	109% (inactive)	98% (inactive)	-0.97% (inactive)	98.9	98	-1.71% (inactive)	2.58% (inactive)
